The list is not random: actives were taken first. Their share in the collection is about 2.5%.
MEKK2mut PB1 HTS: MEK5 binding signal on mutant MEKK2 PB1, primary screen, biochemical, multiplex bead flow cytometry, Alexa488-MEK5; Alexa488-MEK5 binding to MEKK2 mutant; percent response, % at 10 µM; hit rate 0.35% among 290,000; AID 1530, 2009; in the data active means percent response above about 24%, passing the limit was not always enough
ABCB1 inh: ABCB1 efflux pump inhibitors, primary screen, cell-based, multiplex, flow cytometry, ABCG2 counter-screen. AID 1326, 2008. inhibition, % at 6.6 µM. hit rate 0.067% among 190,000. CCRF-Adr cells, JC-1 efflux; in the data active means inhibition above about 40%;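 further: 0% = vehicle and 100% = reference inhibitor; higher value means more JC-1 retained so stronger ABCB1 efflux block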
Efflux pump inh: inhibitors of Candida efflux pumps in yeast, primary screen, S. cerevisiae, Nile Red, multiplex; hit rate 0.44% among 330,000; S. cerevisiae Candida pump triplex; inhibition, % at 10 µM; AID 485275, 2010;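 active means plate passing quality check with inhibition over a set limit, or well fluorescence over plate mean plus 4 SD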;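 further: Nile Red retained in pooled yeast measured as flow cytometry median fluorescence; 0% = buffer negative control and 100% = Enniatin B positive control; higher means more Nile Red kept so more efflux inhibition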
MEKK2 WT-MEK5: modulators of MEK5 binding to wildtype MEKK2, primary screen, biochemical, multiplex bead flow cytometry, Alexa488-MEK5; Mitogen-activated protein kinase kinase kinase 2 (Homo sapiens), Q9Y2U5; Alexa488-MEK5 binding to MEKK2 WT; actives lie on both sides; binding response (% of control), % at 10 µM; hit rate 1.1% among 290,000; AID 1531, 2009; in the data active means binding response below about 67% or above about 130%
MEKK3 PB1 HTS: modulators of MEKK3-MEK5 PB1 binding, primary screen, biochemical, wildtype MEKK3, multiplex bead flow cytometry, Alexa488-MEK5. Mitogen-activated protein kinase kinase kinase 3 (Homo sapiens), Q99759. bead-based flow cytometry, Alexa488-MEK5 binding to MEKK3; actives lie on both sides; 0 = blocked by unlabeled MEK5, 100 = vehicle. binding response (% of control), % at 10 µM. hit rate 1.4% among 290,000. AID 1529, 2009;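 active means binding response more than 3 SD above or below the average of its plate-row segment, actives on both sides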;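 further: Alexa488 bead fluorescence after subtracting the streptavidin-only scavenger bead signal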
ABCG2 block: ABCG2 efflux pump inhibitors, primary screen, multiplex with ABCB1, IgMXP3 cells, flow cytometry; JC-1 efflux; hit rate 0.1% among 190,000; Broad substrate specificity ATP-binding cassette transporter ABCG2 (Homo sapiens), Q9UNQ0; inhibition, % at 6.6 µM;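 active means inhibition above 80%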;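 further: 0% = DMSO and 100% = nicardipine control wells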
Target sequence (Q9UNQ0 whole entry, looked up): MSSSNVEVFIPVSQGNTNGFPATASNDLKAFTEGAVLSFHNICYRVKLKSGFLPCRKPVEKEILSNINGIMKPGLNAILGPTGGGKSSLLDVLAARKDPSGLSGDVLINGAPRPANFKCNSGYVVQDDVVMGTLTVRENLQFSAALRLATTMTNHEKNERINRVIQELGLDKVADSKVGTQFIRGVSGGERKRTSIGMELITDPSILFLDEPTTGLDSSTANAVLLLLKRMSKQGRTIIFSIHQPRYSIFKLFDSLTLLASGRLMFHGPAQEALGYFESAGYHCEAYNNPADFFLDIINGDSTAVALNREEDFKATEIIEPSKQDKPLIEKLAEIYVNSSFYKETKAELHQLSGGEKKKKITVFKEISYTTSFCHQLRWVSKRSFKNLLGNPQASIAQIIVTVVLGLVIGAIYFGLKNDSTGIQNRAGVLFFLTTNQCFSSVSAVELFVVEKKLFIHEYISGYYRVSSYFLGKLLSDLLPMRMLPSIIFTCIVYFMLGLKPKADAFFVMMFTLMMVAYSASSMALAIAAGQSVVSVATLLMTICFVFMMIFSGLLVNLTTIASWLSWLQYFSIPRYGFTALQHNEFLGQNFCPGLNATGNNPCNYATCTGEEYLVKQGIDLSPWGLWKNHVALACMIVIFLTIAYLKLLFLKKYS
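Test system: IgMXP3 (ABCG2) plus far-red-tagged CCRF-Adr (ABCB1) cells. Reagent: JC-1 dye as substrate. Timing: 10 min exposure at 25 °C with rotation, no wash. Measured by: flow cytometric JC-1 green MFI at 530 nm. Read-out: percent efflux inhibition, scaled nicardipine 100% to DMSO 0%. Control set: nicardipine and DMSO wells.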
MEKK2wt confirm: modulators of MEK5 binding to wildtype MEKK2, confirmation, biochemical, single concentration, multiplex bead flow cytometry | shares compounds with MEKK3 PB1 HTS | Alexa488-MEK5 binding to MEKK2 WT; actives lie on both sides | binding response (% of control), % at 10 µM | hit rate 2.4% among 5,900 | AID 1892, 2009; in the data active means binding response below about 16% or above about 210%; inactive means in between
MEKK2mut-MEK5: mutant MEKK2 PB1-MEK5 binding signal retest – biochemical, single concentration, multiplex bead flow cytometry, confirmation | Alexa488-MEK5 binding to MEKK2 mutant | percent response, % at 10 µM | AID 1893, 2009 | shares compounds with MEKK3 PB1 HTS | hit rate 2% among 5,900; in the data active means percent response mostly above about 71%, no sharp cut-off; inactive means mostly below about 38%;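 further: higher means compound restores mutant binding toward wildtype level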
MEKK3-MEK5 inh: MEKK3 wild-type PB1 binding to MEK5, inhibitors, confirmation, biochemical, bead multiplex flow cytometry, single concentration, wildtype; hit rate 1.8% among 5,900; shares compounds with MEKK3 PB1 HTS; binding response (% of control), % at 10 µM; Alexa488-MEK5 binding to MEKK3; hits give low values; AID 1894, 2009;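 active means binding response below 72% of control, or above a set upper limit, though filed actives all read lower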;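 further: 100% = DMSO only wells and 0% = binding blocked by excess unlabeled MEK5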
Numbers without * were called inactive; [ ] = another dose, or the depositor's remark.

For CN(Cc1ccccc1)CC(O)COc1ccc(CNCCc2cccnc2)cc1 (stereo not drawn) the results were MEKK2mut PB1 HTS 63*, ABCB1 inh 0, Efflux pump inh 0, MEKK2 WT-MEK5 187*, MEKK3 PB1 HTS 107, ABCG2 block 2, MEKK2wt confirm 121, MEKK2mut-MEK5 9 and MEKK3-MEK5 inh 104.
For CCOC(=O)/C(=N/Nc1ccccc1)Sc1nnnn1-c1ccc(C)cc1 the results were MEKK2mut PB1 HTS 4, ABCB1 inh 0, Efflux pump inh 0, MEKK2 WT-MEK5 105, MEKK3 PB1 HTS 129*, ABCG2 block 0, MEKK2wt confirm 100, MEKK2mut-MEK5 -2 and MEKK3-MEK5 inh 97.
COc1ccc(CNC(=O)CN(Cc2ccco2)C(=O)CCC(=O)Nc2ccccn2)cc1 was read as MEKK2mut PB1 HTS 1, Efflux pump inh 0, MEKK2 WT-MEK5 106 and MEKK3 PB1 HTS 106.
Screening Cc1ccc(NC(=O)COC(=O)Cn2ccc(=O)[nH]c2=O)cc1C returned Efflux pump inh 0.
Screening O=C(O)C1C2CCC(C2)C1C(=O)Nc1cccc([N+](=O)[O-])c1 (stereo not drawn) returned MEKK2mut PB1 HTS -3, Efflux pump inh 0, MEKK2 WT-MEK5 99 and MEKK3 PB1 HTS 99.
CCN(CC)S(=O)(=O)c1ccc(NC(=O)c2cccc3c2C(=O)N(CCOC)C3)cc1 was read as MEKK2mut PB1 HTS 0, ABCB1 inh 2, Efflux pump inh 0, MEKK2 WT-MEK5 108, MEKK3 PB1 HTS 132*, ABCG2 block 17, MEKK2wt confirm 102, MEKK2mut-MEK5 -5 and MEKK3-MEK5 inh 101.
Cc1csc(-c2cnn(-c3ccccc3)c2NC(=O)c2cccc(F)c2)n1 was read as MEKK2mut PB1 HTS -1, ABCB1 inh 0, Efflux pump inh 0, MEKK2 WT-MEK5 101, MEKK3 PB1 HTS 104 and ABCG2 block 0.
For CN(C)c1ccc([C@@H]2[C@@H]([N+](=O)[O-])[C@H]3C=Cc4ccccc4N3[C@H]2C(=O)c2ccc(Cl)cc2)cc1 the results were MEKK2mut PB1 HTS 6, ABCB1 inh 0, Efflux pump inh 0, MEKK2 WT-MEK5 1.0*[inhibitor], MEKK3 PB1 HTS 80, ABCG2 block 1, MEKK2wt confirm 92, MEKK2mut-MEK5 -3 and MEKK3-MEK5 inh 94.
For O=c1oc2ccccc2nc1/C=C(O)/C=C/c1ccc(F)cc1 the results were MEKK2mut PB1 HTS -1, ABCB1 inh 0, Efflux pump inh 0, MEKK2 WT-MEK5 94, MEKK3 PB1 HTS 100 and ABCG2 block 0.
For Cc1ncc([N+](=O)[O-])n1CCO the results were MEKK2mut PB1 HTS 5, ABCB1 inh 0, Efflux pump inh 0, MEKK2 WT-MEK5 103, MEKK3 PB1 HTS 86 and ABCG2 block 0.
For COc1ccc(CN(CC(=O)NCc2ccccc2)C(=O)c2csnn2)cc1 the results were MEKK2mut PB1 HTS -4, ABCB1 inh 0, Efflux pump inh 0, MEKK2 WT-MEK5 93, MEKK3 PB1 HTS 96 and ABCG2 block 1.
`CCOc1ccc(/C=C2\SC(=S)N(Nc3ccccc3)C2=O)cc1OC` gave MEKK2mut PB1 HTS -2, ABCB1 inh -1, Efflux pump inh 0, MEKK2 WT-MEK5 66, MEKK3 PB1 HTS 128*, ABCG2 block -2, MEKK2wt confirm 65, MEKK2mut-MEK5 -16 and MEKK3-MEK5 inh 93.
`O=C(O)c1sccc1S(=O)(=O)c1ccccc1` gave MEKK2mut PB1 HTS 2, ABCB1 inh 0, Efflux pump inh 0, MEKK2 WT-MEK5 102, MEKK3 PB1 HTS 105 and ABCG2 block 1.
Screening COc1cc(/C=C2/SC(=S)N(CC(=O)Nc3nc4ccccc4s3)C2=O)cc(OC)c1OC returned MEKK2mut PB1 HTS -16, ABCB1 inh -1, Efflux pump inh 0, MEKK2 WT-MEK5 71*[inhibitor], MEKK3 PB1 HTS 89, ABCG2 block -9, MEKK2wt confirm 80, MEKK2mut-MEK5 -9 and MEKK3-MEK5 inh 99.
CCOC(=O)/C(C#N)=C/c1ccc(OCC(=O)Nc2ccc(OC)cc2)c(OC)c1 was read as MEKK2mut PB1 HTS 4, ABCB1 inh 1, Efflux pump inh 1, MEKK2 WT-MEK5 119, MEKK3 PB1 HTS 124*, ABCG2 block 2, MEKK2wt confirm 100, MEKK2mut-MEK5 0 and MEKK3-MEK5 inh 99.
Screening O=C(Nc1ccc(C2=NCCN2)cc1)c1ccc(Cl)c(C(=O)Nc2ccc(C3=NCCN3)cc2)c1 returned MEKK2mut PB1 HTS 34, Efflux pump inh 0, MEKK2 WT-MEK5 144*, MEKK3 PB1 HTS 66*[inhibitor], MEKK2wt confirm 130, MEKK2mut-MEK5 12 and MEKK3-MEK5 inh 102.
Screening Cc1cc(C(=O)Nc2cccc3ncccc23)no1 returned MEKK2mut PB1 HTS 6, ABCB1 inh 0, Efflux pump inh 0, MEKK2 WT-MEK5 121, MEKK3 PB1 HTS 127*, ABCG2 block 18, MEKK2wt confirm 97, MEKK2mut-MEK5 -4 and MEKK3-MEK5 inh 97.
`O=C(NCCN1CCOCC1)c1ccc(NS(=O)(=O)c2cccc([N+](=O)[O-])c2)cc1` gave Efflux pump inh 0.
`CSc1ccc(CN2CCN(C(C)C)C(CCO)C2)cc1` (stereo not drawn) gave MEKK2mut PB1 HTS 3, ABCB1 inh 0, Efflux pump inh 0, MEKK2 WT-MEK5 101, MEKK3 PB1 HTS 104 and ABCG2 block 1.
`Cc1ccc(S(=O)(=O)N(CC(=O)NC2CCCCCC2)c2ccccc2F)cc1` gave MEKK2mut PB1 HTS 9, ABCB1 inh 0, Efflux pump inh 0, MEKK2 WT-MEK5 100, MEKK3 PB1 HTS 100 and ABCG2 block 1.
